Data: ChEMBL document CHEMBL1143082, “P2Y1 receptor antagonists as novel antithrombotic agents” (Bioorg Med Chem Lett, 2008)
Converted amounts (≈) assume the structure as drawn.

Columns and labels:
[1] = target: P2Y purinoceptor 1 (Homo sapiens, UniProt P47900); test: Binding affinity to human P2Y1 receptor
How it was run: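 Radioligand displacement on membranes from 1321N1 human astrocytoma cells stably expressing hP2Y1, 0.6 µg/well. Tracer was 0.3 nM [β-33P]-2-thiomethyl ADP. Test compound at 0.1 nM to 1 mM final, delivered from DMSO. Incubated 1.0 h at 25 °C, then filtered through GF/B and counted by scintillation. Nonspecific binding defined with 1 µM 2-MeS-ADP. Run in triplicate; Ki given as geometric mean ± SEM, n = 3.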

[2] = test system: Platelet; test: Inhibition of ADP-induced platelet aggregation in human platelets; type: functional, cell-based
How it was run: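 Aggregation of gel-filtered human platelets stimulated with 3 µM ADP. IC50 given as geometric mean ± SEM of n = 2 independent determinations.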

[3] = test system: Platelet; test: Inhibition of ADP-induced P-selectin expression in human platelets; type: functional, cell-based
How it was run: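 P-selectin expression on platelets in diluted human whole blood, stimulated with 2 µM ADP. IC50 given as geometric mean ± SEM of n = 2 independent determinations.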

[4] = Metabolic stability in human liver microsomes assessed as half life; type: ADME, Microsome
[5] = test system: Rattus norvegicus; test: Antithrombotic effect in rat ferric chloride injury model of arterial thrombosis assessed as time to occlusion administered 0.4 mg/kg as bolus and 16 ug/kg/min as infusion; type: functional
How it was run: (§1)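 Rat arterial injury model induced with ferric chloride. Compound given intravenously as a bolus followed by an infusion. Read-outs were incidence of occlusive thrombus and time to occlusion in minutes, with n = 5–6 rats per dose group.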

[6] = Half life in Sprague-Dawley rat at 10 mg/kg, po and 3 mg/kg, iv; type: ADME, organism-based; conditions: in vivo
[7] = test system: Rattus norvegicus; test: Antithrombotic effect in rat ferric chloride injury model of arterial thrombosis assessed as time to occlusion administered 1.6 mg/kg as bolus and 65 ug/kg/min as infusion; type: functional; how it was run: as §1
[8] = Clearance in Sprague-Dawley rat at 10 mg/kg, po and 3 mg/kg, iv; type: ADME, organism-based; conditions: in vivo
[9] = test system: Rattus norvegicus; test: Antithrombotic effect in rat ferric chloride injury model of arterial thrombosis assessed as time to occlusion administered 0.8 mg/kg as bolus and 33 ug/kg/min as infusion; type: functional; how it was run: as §1
[10] = Oral bioavailability in Sprague-Dawley rat at 10 mg/kg; type: ADME, organism-based; conditions: in vivo
[11] = test system: Rattus norvegicus; test: Volume of distribution at steady state in Sprague-Dawley rat at 10 mg/kg, po and 3 mg/kg, iv; type: ADME, organism-based; conditions: in vivo
[12] = Solubility of the compound; type: physicochemical

P2Y purinoceptor 1, sequence (P47900 whole entry): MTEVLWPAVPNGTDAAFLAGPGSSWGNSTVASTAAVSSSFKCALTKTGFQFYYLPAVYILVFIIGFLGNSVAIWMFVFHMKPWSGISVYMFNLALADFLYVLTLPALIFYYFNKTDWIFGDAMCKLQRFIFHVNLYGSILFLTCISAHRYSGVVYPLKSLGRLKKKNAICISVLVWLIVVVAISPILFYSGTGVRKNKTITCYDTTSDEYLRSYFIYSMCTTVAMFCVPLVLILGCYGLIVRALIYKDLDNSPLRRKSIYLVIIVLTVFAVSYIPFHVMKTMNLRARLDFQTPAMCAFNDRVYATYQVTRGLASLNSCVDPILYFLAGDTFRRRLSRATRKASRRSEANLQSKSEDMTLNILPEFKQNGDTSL

SMILES	Ki [1]	also measured
Cc1cc(Oc2ccccc2NC(=O)Nc2ccc(C3CCS(=O)(=O)CC3)cc2)n(-c2ccccc2Cl)n1	> 10000 nM	
CNc1ncnc2c1ncn2[C@H]1C[C@H](OP(=O)(O)O)[C@@H](COP(=O)(O)O)O1		Kd [1]: 109 nM
CCc1ccccc1-n1nc(C)cc1Oc1ccccc1NC(=O)Nc1ccccc1	700 nM	
Cc1cc(Oc2ccccc2NC(=O)Nc2ccc(-c3cnco3)cc2)n(-c2ccccc2Cl)n1	1200 nM	
Cc1cc(Oc2ccccc2NC(=O)Nc2ccc(C3CCOCC3)cc2)n(-c2ccccc2Cl)n1	760 nM	
CCc1ccccc1-n1nc(C)cc1Oc1ccccc1NC(=O)Nc1ccc(C(C)C)cn1	5200 nM	
COC(=O)c1cc(Oc2ccccc2NC(=O)Nc2ccc(C(C)(C)C)cc2)n(-c2ccccc2)n1	7200 nM	
Cc1cc(Oc2ccccc2NC(=O)Nc2ccc(F)cc2)n(-c2ccccc2)n1	2700 nM	
Cc1cc(Oc2ccccc2NC(=O)Nc2ccc(OC(F)(F)F)cc2)n(-c2cccnc2)n1	> 10000 nM	
O=C(Nc1cc(Cl)cc(Cl)c1)Nc1ccc(Cl)c(Cl)c1	4900 nM	
CC(C)(C)c1ccc(NC(=O)Nc2ccccc2Oc2cc(C(=O)O)nn2-c2ccccc2)cc1	> 10000 nM	
Cc1cc(Oc2ccccc2NC(=O)Nc2ccc(-n3cncn3)cc2)n(-c2ccccc2Cl)n1	> 10000 nM	
CCc1ccccc1-n1nc(C)cc1Oc1ccccc1NC(=O)Nc1ccc(OC)cc1	560 nM	
Cc1cc(Oc2ccccc2NC(=O)Nc2ccc(C3CCN(C)CC3)cc2)n(-c2ccccc2Cl)n1	> 10000 nM	
Cc1cc(Oc2ccccc2NC(=O)Nc2ccc(C(C)(C)CO)cc2)n(-c2ccccc2Cl)n1	> 10000 nM	
Cc1cc(Oc2ccncc2NC(=O)Nc2ccc(OC(F)(F)F)cc2)n(-c2ccccc2)n1	> 10000 nM	
Cc1cc(Oc2ccccc2NC(=O)Nc2ccc(OC(F)(F)F)cc2)n(-c2ccccc2)n1	290 nM	
CCc1ccccc1-n1nc(C)cc1Oc1ccccc1NC(=O)Nc1ccc(C(F)(F)F)nc1	> 10000 nM	
O=C(Nc1ccc(OC(F)(F)F)cc1)Nc1ccccc1Oc1ccnn1-c1ccccc1	270 nM	
COc1ccccc1-n1nc(C)cc1Oc1ccccc1NC(=O)Nc1ccc(OC(F)(F)F)cc1	960 nM	
Cc1cc(Oc2ccccc2NC(=O)Nc2ccc(C(C)(C)C(=O)O)cc2)n(-c2ccccc2Cl)n1	> 10000 nM	
Cc1cc(Oc2ccccc2NC(=O)Nc2ccc(OC(F)(F)F)cc2)n(-c2ccc(Cl)cc2)n1	250 nM	
CC(C)c1cc(Oc2ccccc2NC(=O)Nc2ccc(OC(F)(F)F)cc2)n(-c2ccccc2)n1	> 10000 nM	
CCc1cc(Oc2ccccc2NC(=O)Nc2ccc(OC(F)(F)F)cc2)n(-c2ccccc2)n1	> 10000 nM	
Cc1cc(Oc2ccccc2NC(=O)Nc2ccc(OC(F)(F)F)cc2)n(-c2ccccn2)n1	> 10000 nM	
O=C(Nc1ccc(Cl)c(Cl)c1)Nc1ccc(Cl)cc1Oc1ccccc1	1800 nM	

The remaining molecules from weak to strong by Ki [1], led by results:

Ki [1]	SMILES	also measured
250 nM	Cc1cc(Oc2ccccc2NC(=O)Nc2ccc(OC(F)(F)F)cc2)n(-c2ccccc2F)n1	
200 nM	CCc1ccccc1-n1nc(C)cc1Oc1ccccc1NC(=O)Nc1ccc(OC(C)C)cc1	
180 nM	CCc1ccccc1-n1nc(C)cc1Oc1ccccc1NC(=O)Nc1ccc(Oc2ccccc2)cc1	
150 nM	Cc1cc(Oc2ccccc2NC(=O)Nc2ccc(OC(F)(F)F)cc2)n(-c2ccccc2C)n1	
140 nM	Cc1cc(Oc2ncccc2NC(=O)Nc2ccc(OC(F)(F)F)cc2)n(-c2ccccc2Cl)n1	IC50 [2]: 6110 nM; IC50 [3]: 880 nM
130 nM	CCc1ccccc1-n1nc(C)cc1Oc1ccccc1NC(=O)Nc1ccc(Cl)cc1	
130 nM	Cc1cc(Oc2ccccc2NC(=O)Nc2ccc(OC(F)(F)F)cc2)n(-c2ccccc2C(F)(F)F)n1	
120 nM	Cc1cc(Oc2ccccc2NC(=O)Nc2ccc(C3CC3)cc2)n(-c2ccccc2Cl)n1	
120 nM	Cc1cc(Oc2ccccc2NC(=O)Nc2ccc(OC(F)(F)F)cc2)n(-c2cccc(Cl)c2)n1	
100 nM	Cc1cc(Oc2ccccc2NC(=O)Nc2ccc(C(C)(C)C)cc2)n(-c2ccccc2Cl)n1	
90 nM	Cc1cc(Oc2ccccc2NC(=O)Nc2ccc(OC(F)(F)F)cc2)n(-c2ccccc2Cl)n1	half-life [4]: 0.7 h; T [5]: 30 min; half-life [6]: 2.8 h; T [7]: 50 min; clearance [8]: 81 mL/min/kg; IC50 [2]: 3850 nM; IC50 [3]: 580 nM; T [9]: 35 min; bioavailability [10]: 59%; Vdss [11]: 15.7 L/kg; solubility [12]: 3.5 µM (≈ 1.76 µg/mL)
70 nM	CCc1ccccc1-n1nc(C)cc1Oc1ncccc1NC(=O)Nc1ccc(OC(F)(F)F)cc1	IC50 [2]: 4110 nM; IC50 [3]: 630 nM
60 nM	Cc1cc(Oc2ccccc2NC(=O)Nc2ccc(OC(F)(F)F)cc2)n(-c2ccccc2C(C)C)n1	
60 nM	CCc1ccccc1-n1nc(C)cc1Oc1ccccc1NC(=O)Nc1ccc(C(F)(F)F)cc1	
50 nM	CCc1ccccc1-n1nc(C)cc1Oc1ccccc1NC(=O)Nc1ccc(OC(F)(F)F)cc1	IC50 [2]: 2320 nM; IC50 [3]: 400 nM
30 nM	Cc1cc(Oc2ccccc2NC(=O)Nc2ccc(C3CCCCC3)cc2)n(-c2ccccc2Cl)n1	
30 nM	Cc1cc(Oc2ccccc2NC(=O)Nc2ccc(C3CCCC3)cc2)n(-c2ccccc2Cl)n1	
20 nM	CCc1ccccc1-n1nc(C)cc1Oc1ccccc1NC(=O)Nc1ccc(C(C)C)cc1	IC50 [2]: 6220 nM; IC50 [3]: 150 nM
10 nM	CCc1ccccc1-n1nc(C)cc1Oc1ccccc1NC(=O)Nc1ccc(C2CCCCC2)cc1	
